Measured values of several laboratories.
Protocols differ between the studies behind these lines. pIC50, pKd, pKi: −log10 of the molar value.
Nectin-4: Nectin-4 (Homo sapiens, UniProt Q96NY8)
SIGMAR1: Sigma non-opioid intracellular receptor 1 (SIGMAR1, Homo sapiens, UniProt Q99720)
PFF0160c: Dihydroorotate dehydrogenase (quinone), mitochondrial (PFF0160c, Plasmodium falciparum, UniProt Q08210)
PFF0160c E182D: Dihydroorotate dehydrogenase (quinone), mitochondrial (PFF0160c, Plasmodium falciparum, UniProt Q08210, E182D)

| SMILES | target | effect on | action | method | quantity | result |
| --- | --- | --- | --- | --- | --- | --- |
| CCCC[C@@H]1NC(=O)[C@H](Cc2ccc(O)cc2)NC(=O)[C@@H]2CCCN2C(=O)[C@H](CC(=O)O)NC(=O)[C@H](C)NC(=O)[C@H](Cc2ccccc2)NC(=O)[C@@H]2CSCCC(=O)N3CN(CN(C3)C(=O)CCSC[C@@H](C(=O)N[C@@H](C)C(N)=O)NC1=O)C(=O)CCSC[C@H](NC(C)=O)C(=O)N[C@@H](CC(C)(C)C)C(=O)N1CCC[C@H]1C(=O)N[C@@H](CCC(=O)O)C(=O)N[C@H](CCCCNC(=O)CCc1cn(CCOCCOCCOCCOCCOCCC(=O)NCCCC[C@H]3NC(=O)[C@H](Cc4cccc5ccccc45)NC(=O)[C@@H]4CCCN4C(=O)CCSCCC(=O)N4CN5CN(C4)C(=O)CCSC[C@H](NC3=O)C(=O)N[C@@H](CCSC)C(=O)N[C@@H](CCCCNC(=N)N)C(=O)N[C@@H](CC(=O)O)C(=O)N[C@@H](Cc3c[nH]c4ccccc34)C(=O)N[C@@H](CO)C(=O)N[C@@H]([C@@H](C)O)C(=O)N3CCC[C@H]3C(=O)N3C[C@H](O)C[C@H]3C(=O)N[C@@H](Cc3c[nH]c4ccccc34)C(=O)N[C@H](C(N)=O)CSCCC5=O)nn1)C(=O)N1CCC[C@H]1C(=O)N[C@@H](Cc1ccc(O)cc1)C(=O)N2 | Nectin-4 | binding | – | SPR | pKd | 8.66 |
| Cc1cc2c(s1)Nc1ccccc1N=C2N1CCN(C)CC1 | SIGMAR1 | ligand displacement | – | radioligand | pKi | < 5.00 |
| CCCC[C@@H]1NC(=O)[C@H](Cc2ccc(O)cc2)NC(=O)[C@@H]2CCCN2C(=O)[C@H](CC(=O)O)NC(=O)[C@H](C)NC(=O)[C@H](Cc2ccccc2)NC(=O)[C@@H]2CSCCC(=O)N3CN(CN(C3)C(=O)CCSC[C@@H](C(=O)N[C@@H](C)C(N)=O)NC1=O)C(=O)CCSC[C@H](NC(=O)[C@H](C)NC(C)=O)C(=O)N[C@@H]([C@@H](C)CC)C(=O)N[C@@H](CCC(=O)O)C(=O)N[C@@H](CCC(=O)O)C(=O)N[C@H](CCCCNC(=O)CCc1cn(CCOCCOCCOCCN(CCOCCOCCOCCC(=O)N[C@H]3CSCCC(=O)N4CN5CN(C4)C(=O)CCSC[C@H](NC(=O)[C@@H](CC(=O)O)NC(=O)[C@H](Cc4cccc6ccccc46)NC(=O)[C@@H]4CCCN4C3=O)C(=O)N[C@@H](CCSC)C(=O)N[C@@H](CCCCNC(=N)N)C(=O)N[C@@H](CC(=O)O)C(=O)N[C@@H](Cc3c[nH]c4ccccc34)C(=O)N[C@@H](CO)C(=O)N[C@@H]([C@@H](C)O)C(=O)N3CCC[C@H]3C(=O)N3C[C@H](O)C[C@H]3C(=O)N[C@@H](Cc3c[nH]c4ccccc34)C(=O)N[C@H](C(N)=O)CSCCC5=O)CCOCCOCCOCCn3cc(CCC(=O)NCCCC[C@H]4NC(=O)[C@H](CCC(=O)O)NC(=O)[C@H](CCC(=O)O)NC(=O)[C@H]([C@@H](C)CC)NC(=O)[C@@H](NC(=O)[C@H](C)NC(C)=O)CSCCC(=O)N5CN6CN(C5)C(=O)CCSC[C@H](NC(=O)[C@H](Cc5ccc(O)cc5)NC(=O)[C@H](CCC(N)=O)NC4=O)C(=O)N[C@@H](Cc4ccccc4)C(=O)N[C@@H](C)C(=O)N[C@@H](CC(=O)O)C(=O)N4CCC[C@H]4C(=O)N[C@@H](Cc4ccc(O)cc4)C(=O)N[C@@H](CCCC)C(=O)N[C@H](C(=O)N[C@@H](C)C(N)=O)CSCCC6=O)nn3)nn1)C(=O)N[C@@H](CCC(N)=O)C(=O)N[C@@H](Cc1ccc(O)cc1)C(=O)N2 | Nectin-4 | binding | – | SPR | pKd | 8.17 |
| COc1cc2c(cc1OC)CN(CCc1ccc(NC(=O)c3cc(OC)c(OC)cc3NC(=O)c3cnc4ccccc4c3)cc1)CC2 | SIGMAR1 | ligand displacement | – | radioligand | pKi | 6.33 |
| O=C1C(c2ccccc2)=C(Nc2ccc([N+](=O)[O-])cc2)c2ccccc21 | PFF0160c | enzyme activity | inhibitor | absorbance | pIC50 | 5.67 |
| CN(C)CCC(c1ccc(Cl)cc1)c1ccccn1 (stereo not drawn) | SIGMAR1 | ligand displacement | – | radioligand | pKi | 5.88 |
| Cc1cccc(C(=O)N2CCN(Cc3cccc(NC(=O)c4cccs4)c3)CC2)c1 | PFF0160c E182D | enzyme activity | inhibitor | absorbance | pIC50 | 5.18 |
| N[C@@H](CC(=O)O)C(=O)O | tar (Salmonella enterica, UniProt P02941, E302Q/E491Q) | binding | – | – | pKd | 6.00 |
| CCCCN(C)CC#Cc1ccc2[nH]c(C)c(Cl)c(=O)c2c1 | PFF0160c | enzyme activity | inhibitor | absorbance | pIC50 | 5.34 |
| CCCC[C@@H]1NC(=O)[C@H](Cc2ccc(O)cc2)NC(=O)[C@@H]2CCCN2C(=O)[C@H](CC(=O)O)NC(=O)[C@H](C)NC(=O)[C@H](Cc2ccccc2)NC(=O)[C@@H]2CSCCC(=O)N3CN(CN(C3)C(=O)CCSC[C@H](NC(C)=O)C(=O)N[C@@H](CC(C)(C)C)C(=O)N[C@@H](CCC(=O)O)C(=O)N[C@@H](CCC(=O)O)C(=O)N[C@H](CCCCNC(=O)CCc3cn(CCOCCOCCOCCN(CCOCCOCCOCCC(=O)N[C@H]4CSCCC(=O)N5CN6CN(C5)C(=O)CCSC[C@H](NC(=O)[C@@H](CC(=O)O)NC(=O)[C@H](Cc5cccc7ccccc57)NC(=O)[C@@H]5CCCN5C4=O)C(=O)N[C@@H](CCSC)C(=O)N[C@@H](CCCCNC(=N)N)C(=O)N[C@@H](CC(=O)O)C(=O)N[C@@H](Cc4c[nH]c5ccccc45)C(=O)N[C@@H](CO)C(=O)N[C@@H]([C@@H](C)O)C(=O)N4CCC[C@H]4C(=O)N4C[C@H](O)C[C@H]4C(=O)N[C@@H](Cc4c[nH]c5ccccc45)C(=O)N[C@H](C(N)=O)CSCCC6=O)CCOCCOCCOCCn4cc(CCC(=O)NCCCC[C@H]5NC(=O)[C@H](CCC(=O)O)NC(=O)[C@H](CCC(=O)O)NC(=O)[C@H](CC(C)(C)C)NC(=O)[C@@H](NC(C)=O)CSCCC(=O)N6CN7CN(C6)C(=O)CCSC[C@H](NC(=O)[C@H](Cc6ccc(O)cc6)NC(=O)[C@@H]6CCCN6C5=O)C(=O)N[C@@H](Cc5ccccc5)C(=O)N[C@@H](C)C(=O)N[C@@H](CC(=O)O)C(=O)N5CCC[C@H]5C(=O)N[C@@H](Cc5ccc(O)cc5)C(=O)N[C@@H](CCCC)C(=O)N[C@H](C(N)=O)CSCCC7=O)nn4)nn3)C(=O)N3CCC[C@H]3C(=O)N[C@@H](Cc3ccc(O)cc3)C(=O)N2)C(=O)CCSC[C@@H](C(N)=O)NC1=O | Nectin-4 | binding | – | SPR | pKd | 8.30 |
| O=C(CNCC1CCCCC1)Nc1cc(C(F)(F)F)ccc1Cl | PFF0160c E182D | enzyme activity | inhibitor | absorbance | pIC50 | 5.08 |
| CCCC[C@@H]1NC(=O)[C@H](Cc2ccc(O)cc2)NC(=O)[C@@H]2CCCN2C(=O)[C@H](CC(=O)O)NC(=O)[C@H](C)NC(=O)[C@H](Cc2ccccc2)NC(=O)[C@@H]2CSCCC(=O)N3CN(CN(C3)C(=O)CCSC[C@@H](C(N)=O)NC1=O)C(=O)CCSCCC(=O)N[C@@H](CC(C)(C)C)C(=O)N1CCC[C@H]1C(=O)N[C@@H](CCC(=O)O)C(=O)N[C@H](CCCCNC(=O)CCc1cn(CCOCCOCCOCCN(CCOCCOCCOCCC(=O)N[C@H]3CSCCC(=O)N4CN5CN(C4)C(=O)CCSC[C@H](NC(=O)[C@@H](CC(=O)O)NC(=O)[C@H](Cc4cccc6ccccc46)NC(=O)[C@@H]4CCCN4C3=O)C(=O)N[C@@H](CCSC)C(=O)N[C@@H](CCCCNC(=N)N)C(=O)N[C@@H](CC(=O)O)C(=O)N[C@@H](Cc3c[nH]c4ccccc34)C(=O)N[C@@H](CO)C(=O)N[C@@H]([C@@H](C)O)C(=O)N3CCC[C@H]3C(=O)N3C[C@H](O)C[C@H]3C(=O)N[C@@H](Cc3c[nH]c4ccccc34)C(=O)N[C@H](C(N)=O)CSCCC5=O)CCOCCOCCOCCn3cc(CCC(=O)NCCCC[C@H]4NC(=O)[C@H](CCC(=O)O)NC(=O)[C@@H]5CCCN5C(=O)[C@H](CC(C)(C)C)NC(=O)CCSCCC(=O)N5CN6CN(C5)C(=O)CCSC[C@H](NC(=O)[C@H](Cc5ccc(O)cc5)NC(=O)[C@@H]5CCCN5C4=O)C(=O)N[C@@H](Cc4ccccc4)C(=O)N[C@@H](C)C(=O)N[C@@H](CC(=O)O)C(=O)N4CCC[C@H]4C(=O)N[C@@H](Cc4ccc(O)cc4)C(=O)N[C@@H](CCCC)C(=O)N[C@H](C(N)=O)CSCCC6=O)nn3)nn1)C(=O)N1CCC[C@H]1C(=O)N[C@@H](Cc1ccc(O)cc1)C(=O)N2 | Nectin-4 | binding | – | SPR | pKd | 8.64 |
